IC50 data for 8 compounds are collected here from ChEMBL document CHEMBL4825737, “Design, synthesis, and biological evaluation of novel 6-(pyridin-3-yl) quinazolin-4(3H)-one derivatives as potential anticancer agents via PI3K inhibition” (Bioorg Med Chem, 2021).

Bounds are passed on as bounds.

Assay [1] is described as follows: Inhibition of PI3K in human HCC827 cells assessed as decrease in phosphorylation incubated for 24 hrs by cell PI3 kinase activity photometric assay. It is filed as cell-based. Particulars: HCC827, 24 h. Put shortly:
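Human NSCLC HCC827 cells grown in RPMI 1640 with 10% FBS and antibiotics-antimycotics, exposed to a range of concentrations for 24 h. Cells washed with Reagent A, lysed with Reagent B, protein measured by Bradford, then 100 μg lysate protein per group used in a cell PI3K assay kit for kinase activity. IC50 given as mean ± SD of three separate experiments.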

Assay [2] relates to HCC827. Briefly: Antiproliferative activity against human HCC827 cells assessed as reduction in cell viability measured after 72 hrs by flow cytometry analysis. Format: functional, cell-based. The settings on record: HCC827, 72 h. Put shortly: (§1)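 Cells in RPMI 1640 with 10% FBS and penicillin/streptomycin/amphotericin B, seeded at 2.5–3 × 10⁴ per well. Grown adherent in fresh medium for 24 h, then exposed to a range of compound concentrations for 72 h. Living cell numbers counted by flow cytometry; IC50 calculated. Mean ± SD from three experiments.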
On the technique in general: Flow cytometry measures light scatter and fluorescence of single cells or particles in a stream.

Assay [3] in a line: Antiproliferative activity against human LM3 cells assessed as reduction in cell viability measured after 72 hrs by flow cytometry analysis. Format: functional, cell-based. Particulars: GILM3, 72 h. Put shortly:
as §1

Assay [4] deals with SH-SY5Y. Description: Antiproliferative activity against human SH-SY5Y assessed as reduction in cell viability measured after 72 hrs by flow cytometry analysis. Format: functional, cell-based. Put shortly:
as §1

The test system of assay [5] is HEL. Briefly: Antiproliferative activity against human HEL cells assessed as reduction in cell viability measured after 72 hrs by flow cytometry analysis. Format: functional, cell-based. In short, it runs like this:
as §1

Assay [6] has as its system L02. Briefly: Antiproliferative activity against human HL7702 cells assessed as reduction in cell viability measured after 72 hrs by flow cytometry analysis. Format: functional, cell-based. Particulars: L02, 72 h. In short, it runs like this:
as §1

Consider `COC[C@H]1OC(=O)c2coc3c2[C@@]1(C)C1=C(C3=O)[C@@H]2CCC(=O)[C@@]2(C)C[C@H]1OC(C)=O` [WORTMANNIN], for which the IC50 (usually the concentration at which inhibition is half-maximal) in assay [1] was determined as 0.018 µM.

In the case of `CCCCC(=O)Nc1ccc(-c2ccc3ncn(Cc4ccc(C)cc4)c(=O)c3c2)cn1`, the IC50 is 32.2 µM in assay [2], over 40 µM in assay [3], 35.4 µM in assay [4] and 18.8 µM in assay [5].

Take `CCC(=O)Nc1ccc(-c2ccc3ncn(Cc4ccc(C)cc4)c(=O)c3c2)cn1`: the IC50 in assay [2], in assay [3], in assay [4] and in assay [5] was over 40 µM each time.

Turning to `CCCCC(=O)Nc1ccc(-c2ccc3ncn(Cc4ccccc4)c(=O)c3c2)cn1`, the IC50 in assay [2], in assay [3], in assay [4] and in assay [5] was over 40 µM throughout.

As to `CCCCC(=O)Nc1ccc(-c2ccc3ncn(Cc4ccc5c(c4)OCO5)c(=O)c3c2)cn1`, the IC50 in assay [2], in assay [3], in assay [4] and in assay [5] was over 40 µM throughout.

With `CCCCn1cnc2ccc(-c3ccc(NC(=O)CC)nc3)cc2c1=O`, the IC50 in assay [6] is 10.9 µM; in assay [2], 1.2 µM; in assay [3] it was 2.49 µM; in assay [4], 3.72 µM; in assay [5], 2.83 µM.

Consider `Cc1ccc(Cn2cnc3ccc(-c4ccc(N(C(=O)c5ccccc5)C(=O)c5ccccc5)nc4)cc3c2=O)cc1`, for which the IC50 in assay [2] was 29.2 µM; in assay [3], over 40 µM; in assay [4], over 40 µM; in assay [5], over 40 µM.

Regarding `COCC(=O)Nc1ccc(-c2ccc3ncn(Cc4ccccc4)c(=O)c3c2)cn1`, the half-maximal inhibitory concentration (IC50) in assay [2], in assay [3], in assay [4] and in assay [5] was over 40 µM throughout.
